# In ChEMBL document CHEMBL6078712, “Triterpenoid phthalimides as selective anti-cancer agents targeting mitochondrial apoptosis” (Eur J Med Chem, 2025):
# Activity calls are given as the source filed them. No cut-off for these calls is given here.
# Columns and labels:
# [1] = system: CCRF-CEM; test: Induction of apoptosis in human CCRF-CEM cells assessed as upregulation of BIM expression at 1 to 5 times IC50 incubated for 24 hrs by Western blotting analysis; assay type: functional, cell-based
# Procedure, shortened: (§1)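 30 µg protein per lane on SDS-PAGE, transferred to nitrocellulose, blocked in 5 % BSA/TBS-Tween. Primary antibodies overnight at 4 °C (Akt, P-Akt Ser473, STAT-3, caspase-3, PARP, cyclin D, cyclin A, Bcl-xL, Bak, Bid, Bim), then HRP secondary and ECL detection. GAPDH as loading control.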
# [2] = system: CCRF-CEM; test: Induction of apoptosis in human CCRF-CEM cells assessed as late apoptotic cells at 5 times IC50 incubated for 24 hrs by Annexin V-FITC and PI staining based flow cytometric analysis (reference value: 0.4 %); assay type: functional
# Procedure, shortened: (§2)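 Washed in Ca2+-containing binding buffer, then stained 15 min at room temperature in the dark with Annexin V-FITC and propidium iodide (PI at half the kit-recommended level). Read at once by flow cytometry with a 488 nm laser, ≥10,000 cells. Debris excluded; quadrants viable, early apoptotic, late apoptotic/necrotic, necrotic. Three independent experiments.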
# [3] = Stability in human plasma assessed as compound remaining at 2 uM incubated for 120 mins by RF-MS analysis; assay type: ADME, cell-free; conditions: read-out: Stability
# Procedure, shortened: (§3)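 Human plasma stability, plasma protein binding and liver microsome stability, each run in triplicate. Error deviations below 10 %.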
# [4] = system: CCRF-CEM; test: Induction of apoptosis in human CCRF-CEM cells assessed as late apoptotic cells at 1 times IC50 incubated for 24 hrs by Annexin V-FITC and PI staining based flow cytometric analysis (reference value: 0.4 %); assay type: functional; procedure, shortened: as §2
# [5] = system: Mitochondrial membrane; test: Induction of mitochondrial membrane potential depolarization in human CCRF-CEM cells assessed as fold increase in fluorescence intensity incubated for 24 hrs by JC-1 staining based flow cytometry; assay type: cell membranes
# [6] = system: CCRF-CEM; test: Induction of cell cycle arrest in human CCRF-CEM cells assessed as downregulation of AKT phosphorylation at 5 times IC50 incubated for 24 hrs by Western blotting analysis; assay type: functional, cell-based; procedure, shortened: as §1
# [7] = Stability in human plasma assessed as compound remaining at 2 uM incubated for 60 mins by RF-MS analysis; assay type: ADME, cell-free; conditions: read-out: Stability; procedure, shortened: as §3
# [8] = system: CCRF-CEM; test: Induction of apoptosis in human CCRF-CEM cells assessed as necrotic cells at 1 times IC50 incubated for 24 hrs by Annexin V-FITC and PI staining based flow cytometric analysis (reference value: 0.4 %); assay type: functional; procedure, shortened: as §2
# [9] = system: CCRF-CEM; test: Induction of apoptosis in human CCRF-CEM cells assessed as upregulation of BID expression at 1 to 5 times IC50 incubated for 24 hrs by Western blotting analysis; assay type: functional, cell-based; procedure, shortened: as §1
# [10] = Stability in human plasma assessed as compound remaining at 2 uM incubated for 15 mins by RF-MS analysis; assay type: ADME, cell-free; conditions: read-out: Stability; procedure, shortened: as §3
# [11] = Cytotoxicity against human BJ cells assessed as inhibition of cell growth incubated for 72 hrs by MTS assay; assay type: toxicity, cell-based
# Procedure, shortened: (§4)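 MTS assay on eight human cancer lines and two non-tumour fibroblast lines. IC50 is the concentration that inhibits cell growth by 50 %. SD typically up to 15 % of the mean.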
# [12] = Metabolic stability in human liver microsomes assessed as parent compound remaining at 2 uM incubated for 15 mins in presence of NADPH by RF-MS analysis; assay type: ADME, Microsome; conditions: read-out: Stability; procedure, shortened: as §3
# [13] = system: CCRF-CEM; test: Inhibition of RNA synthesis in human CCRF-CEM cells at 1 times IC50 incubated for 24 hrs by BrU incorporation based flow cytometry; assay type: functional
# Procedure, shortened: (§5)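 Fixed in 1 % paraformaldehyde/0.05 % NP-40 (15 min at room temperature, then 4 °C overnight). Stained with cross-reacting anti-BrdU plus FITC secondary (45 min each), then PI/RNase A. Flow cytometry; % BrU-positive cells.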
# [14] = system: K562; test: Cytotoxicity against human K562 cells assessed as inhibition of cell growth incubated for 72 hrs by MTS assay; assay type: functional, cell-based; conditions: K562, 72 h; procedure, shortened: as §4
# [15] = system: CCRF-CEM; test: Inhibition of DNA synthesis in human CCRF-CEM cells at 5 times IC50 incubated for 24 hrs by BrdU incorporation based flow cytometry; assay type: functional
# Procedure, shortened: (§6)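 Fixed in ice-cold 70 % ethanol, DNA denatured in 2 M HCl for 30 min, neutralised with borax. Stained with anti-BrdU plus FITC secondary, then PI/RNase A for 1 h. Flow cytometry; % BrdU-positive cells.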
# [16] = system: CCRF-CEM; test: Induction of apoptosis in human CCRF-CEM cells assessed as downregulation of caspase-3 expression at 5 times IC50 incubated for 24 hrs by Western blotting analysis; assay type: functional, cell-based; procedure, shortened: as §1
# [17] = system: CEM-DNR; test: Cytotoxicity against human CEM-DNR cells assessed as inhibition of cell growth incubated for 72 hrs by MTS assay; assay type: functional, cell-based; procedure, shortened: as §4
# [18] = Metabolic stability in human liver microsomes assessed as parent compound remaining at 2 uM incubated for 60 mins in presence of NADPH by RF-MS analysis; assay type: ADME, Microsome; conditions: read-out: Stability; procedure, shortened: as §3
# [19] = system: CCRF-CEM; test: Induction of cell cycle arrest in human CCRF-CEM cells assessed as downregulation of Cyclin D expression at 1 to 5 times IC50 incubated for 24 hrs by Western blotting analysis; assay type: functional, cell-based; procedure, shortened: as §1
# [20] = Cytotoxicity against human K562-Tax cells assessed as inhibition of cell growth incubated for 72 hrs by MTS assay; assay type: functional, cell-based; procedure, shortened: as §4
# [21] = system: A549; test: Cytotoxicity against human A549 cells assessed as inhibition of cell growth incubated for 72 hrs by MTS assay; assay type: functional, cell-based; conditions: A549, 72 h; procedure, shortened: as §4
# [22] = system: HCT 116 TP53(-/-); test: Cytotoxicity against human HCT116-p53-null cells assessed as inhibition of cell growth incubated for 72 hrs by MTS assay; assay type: functional, cell-based; procedure, shortened: as §4
# [23] = system: CCRF-CEM; test: Induction of apoptosis in human CCRF-CEM cells assessed as early apoptotic cells at 5 times IC50 incubated for 24 hrs by Annexin V-FITC and PI staining based flow cytometric analysis (reference value: 2.1 %); assay type: functional; procedure, shortened: as §2
# [24] = system: CCRF-CEM; test: Induction of apoptosis in human CCRF-CEM cells assessed as viable cells at 1 times IC50 incubated for 24 hrs by Annexin V-FITC and PI staining based flow cytometric analysis (reference value: 97.4 %); assay type: functional; procedure, shortened: as §2
# [25] = system: CCRF-CEM; test: Induction of cell cycle arrest in human CCRF-CEM cells assessed as increase in accumulation of G0/G1 phase at 1 times IC50 incubated for 24 hrs by RNase/PI staining based flow cytometry; assay type: functional
# Procedure, shortened: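 Propidium iodide staining and flow cytometry with a 488 nm laser, ≥10,000 intact cells. Phase proportions compared with untreated cells; SEM of three independent experiments.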
# [26] = system: CCRF-CEM; test: Induction of cell cycle arrest in human CCRF-CEM cells assessed as downregulation of total STAT3 expression at 1 to 5 times IC50 incubated for 24 hrs by Western blotting analysis; assay type: functional, cell-based; procedure, shortened: as §1
# [27] = system: CCRF-CEM; test: Induction of cell cycle arrest in human CCRF-CEM cells assessed as downregulation of AKT phosphorylation at 1 times IC50 incubated for 24 hrs by Western blotting analysis; assay type: functional, cell-based; procedure, shortened: as §1
# [28] = Plasma protein binding in human assessed as fraction bound at 10 uM incubated for 4 hrs by rapid equilibrium dialysis based RF-MS analysis; assay type: ADME, cell-free; conditions: read-out: PPB (converted); procedure, shortened: as §3
# [29] = Stability in human plasma assessed as compound remaining at 2 uM incubated for 30 mins by RF-MS analysis; assay type: ADME, cell-free; conditions: read-out: Stability; procedure, shortened: as §3
# [30] = system: CCRF-CEM; test: Induction of apoptosis in human CCRF-CEM cells assessed as viable cells at 5 times IC50 incubated for 24 hrs by Annexin V-FITC and PI staining based flow cytometric analysis (reference value: 97.4 %); assay type: functional; procedure, shortened: as §2
# [31] = system: U2OS; test: Cytotoxicity against human U2OS cells assessed as inhibition of cell growth incubated for 72 hrs by MTS assay; assay type: functional, cell-based; procedure, shortened: as §4
# [32] = system: CCRF-CEM; test: Induction of cell cycle arrest in human CCRF-CEM cells assessed as downregulation of Cyclin A expression at 5 times IC50 incubated for 24 hrs by Western blotting analysis; assay type: functional, cell-based; procedure, shortened: as §1
# [33] = system: CCRF-CEM; test: Induction of apoptosis in human CCRF-CEM cells assessed as necrotic cells at 5 times IC50 incubated for 24 hrs by Annexin V-FITC and PI staining based flow cytometric analysis (reference value: 0.4 %); assay type: functional; procedure, shortened: as §2
# [34] = system: CCRF-CEM; test: Inhibition of DNA synthesis in human CCRF-CEM cells at 1 times IC50 incubated for 24 hrs by BrdU incorporation based flow cytometry; assay type: functional; procedure, shortened: as §6
# [35] = Cytotoxicity against human MRC5 cells assessed as inhibition of cell growth incubated for 72 hrs by MTS assay; assay type: toxicity, cell-based; procedure, shortened: as §4
# [36] = system: CCRF-CEM; test: Inhibition of RNA synthesis in human CCRF-CEM cells at 5 times IC50 incubated for 24 hrs by BrU incorporation based flow cytometry; assay type: functional; procedure, shortened: as §5
# [37] = system: CCRF-CEM; test: Induction of apoptosis in human CCRF-CEM cells assessed as early apoptotic cells at 1 times IC50 incubated for 24 hrs by Annexin V-FITC and PI staining based flow cytometric analysis (reference value: 2.1 %); assay type: functional; procedure, shortened: as §2
# [38] = Metabolic stability in human liver microsomes assessed as parent compound remaining at 2 uM incubated for 30 mins in presence of NADPH by RF-MS analysis; assay type: ADME, Microsome; conditions: read-out: Stability; procedure, shortened: as §3
# [39] = system: HCT-116; test: Cytotoxicity against human HCT-116 cells assessed as inhibition of cell growth incubated for 72 hrs by MTS assay; assay type: functional, cell-based; conditions: HCT-116, 72 h; procedure, shortened: as §4
# [40] = system: CCRF-CEM; test: Cytotoxicity against human CCRF-CEM cells assessed as inhibition of cell growth incubated for 72 hrs by MTS assay; assay type: functional, cell-based; procedure, shortened: as §4
smiles,measurement,setting,value
CC(=O)O[C@H]1CC[C@]2(C)[C@H]3CC[C@@H]4[C@H]5[C@H](c6cc7c(c(-c8ccccc8)c6)C(=O)N(c6nccs6)C7=O)CC[C@]5(C(=O)O)CC[C@@]4(C)[C@]3(C)CC[C@H]2C1(C)C,Activity,[1],Active
same,Activity,[2],3.2%
same,"remaining at 2 h, 2 µM",[3],85%
same,Activity,[4],2.6%
same,Activity,[5],Dose-dependent-effect
same,Activity,[6],Active
same,"remaining at 1 h, 2 µM",[7],96%
same,Activity,[8],0%
same,Activity,[9],Active
same,"remaining at 0.25 h, 2 µM",[10],98%
same,IC50 at 72 h,[11],31.7 µM
same,"remaining at 0.25 h, 2 µM",[12],103%
same,inhibition (INH),[13],28%
same,IC50,[14],21.4 µM
same,inhibition (INH),[15],18.5%
same,Activity,[16],Active
same,IC50,[17],30.5 µM
same,"remaining at 1 h, 2 µM",[18],98%
same,Activity,[19],Active
same,IC50,[20],24.5 µM
same,IC50,[21],20.8 µM
same,IC50,[22],18.6 µM
same,Activity,[23],6%
same,Activity,[24],92.3%
same,Activity,[25],Active; Slight Increased Activity Observed
same,Activity,[26],Active
same,Activity,[27],Active
same,"fraction unbound at 4 h, 10 µM",[28],0.425
same,"remaining at 0.5 h, 2 µM",[29],95%
same,Activity,[30],90.8%
same,IC50,[31],16.8 µM
same,Activity,[32],Active
same,Activity,[33],0%
same,inhibition (INH),[34],37.2%
same,IC50 at 72 h,[35],27.8 µM
same,inhibition (INH),[36],36.1%
same,Activity,[37],5.1%
same,"remaining at 0.5 h, 2 µM",[38],104%
same,IC50,[39],13.1 µM
same,IC50,[40],2520 nM
